What was measured:
Histamine H3 receptor [1] = molecular target: T1, Histamine H3 receptor (Homo sapiens, UniProt Q9Y5N1); test: Displacement of [3H]NAMH from human H3R expressed in HEK293T cells incubated for 2 hrs by microbeta scintillation counting analysis; type: cell-based
In short: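 Homogenates of HEK293T cells transiently expressing hH3R or mH3R, harvested 48 h post-transfection, incubated with 2 nM [3H]NAMH and increasing unlabeled ligand in 50 mM Tris–HCl pH 7.4, 2 h at 25 °C. Rapid filtration over 0.5% PEI-coated GF/C filters, scintillation counting. One-site fit; IC50 converted to pKi by Cheng–Prusoff; three experiments in triplicate.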

Histamine H3 receptor [2] = molecular target: T1, Histamine H3 receptor; test: Agonist activity at human H3R expressed on HEK293T cells assessed as inhibition of forskolin-induced CRE-driven luciferase activity co-incubated with forskolin for 6 hrs and measured after 30 mins by CRE-luciferase reporter gene assay; type: functional
In short: (§1)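 HEK293T cells transiently transfected (PEI method) in suspension with receptor cDNA (1000 ng), CRE-luciferase (2500 ng) and empty pcDEF3; 50.000 cells/well on poly-L-lysine, grown 24 h. Stimulated with increasing ligand concentrations plus 1 μM forskolin, 37 °C, 5% CO2, 6 h. Luciferase reagent (ATP, D-luciferin) added, luminescence read after 30 min at 37 °C. Nonlinear regression; α relative to histamine; three experiments in triplicate.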

Histamine H3 receptor [3] = molecular target: T1, Histamine H3 receptor; test: Intrinsic activity at human H3R expressed on HEK293T cells assessed as activation of forskolin-induced CRE-driven luciferase activity co-incubated with forskolin for 6 hrs and measured after 30 mins by CRE-luciferase reporter gene assay relative to histamine; type: functional; in short: as §1
Histamine H3 receptor [4] = molecular target: T1, Histamine H3 receptor; test: Displacement of [3H]-N-alpha-methylhistamine from human histamine H3 receptor expressed in CHO cells incubated for 40 min by liquid scintillation counting analysis; type: cell-based
Histamine H3 receptor [5] = molecular target: T1, Histamine H3 receptor; test: Agonist activity at recombinant human H3R expressed on cells incubated for 60 mins by [35S]GTPgammaS binding assay; type: functional

T1 sequence (Q9Y5N1 whole entry): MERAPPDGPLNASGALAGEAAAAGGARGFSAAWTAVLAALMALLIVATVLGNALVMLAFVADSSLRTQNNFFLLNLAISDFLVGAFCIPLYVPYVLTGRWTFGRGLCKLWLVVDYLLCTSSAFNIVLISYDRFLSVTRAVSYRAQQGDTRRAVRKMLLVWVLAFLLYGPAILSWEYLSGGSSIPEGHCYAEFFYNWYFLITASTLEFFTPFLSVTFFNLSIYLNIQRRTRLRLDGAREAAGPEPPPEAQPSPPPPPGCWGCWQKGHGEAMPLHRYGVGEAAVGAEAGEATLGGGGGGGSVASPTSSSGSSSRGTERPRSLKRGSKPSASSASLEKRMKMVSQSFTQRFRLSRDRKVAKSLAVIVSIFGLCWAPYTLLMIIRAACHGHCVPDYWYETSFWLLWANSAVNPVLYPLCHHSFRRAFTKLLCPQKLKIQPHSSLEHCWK

| SMILES | Ki (Histamine H3 receptor [1]) [nM] | EC50 (Histamine H3 receptor [2]) [nM] | Intrinsic activity (Histamine H3 receptor [3]) | Ki (Histamine H3 receptor [4]) [nM] | EC50 (Histamine H3 receptor [5]) [nM] |
| --- | --- | --- | --- | --- | --- |
| CCC(C)NC1CN(c2ccnc(N)n2)C1 (racemic) | 12.6 | 2 | 1.1 |  |  |
| CNC1CN(c2ccnc(N)n2)C1 | 6.31 | 1.26 | 1.1 |  |  |
| CN(C)C1CN(c2ccnc(N)n2)C1 | 50.1 | 3.98 | 1 |  |  |
| CCCCNC1CN(c2ccnc(N)n2)C1 | 15.8 | 0.794 | 1.2 |  |  |
| CNC1CN(c2cc(C(C)C)nc(N)n2)C1 | 100 | 12.6 | 0.7 |  |  |
| CCNC1CN(c2ccnc(N)n2)C1 | 10 | 0.631 | 1 |  |  |
| CCCCC(=O)O[C@H]1C[C@@H]2C[C@H]3[C@](NC)(CN2[C@@H](C)C1)C[C@]1(C(=O)Nc2c(C(=O)[C@H]4OC4(C)C)cccc21)[C@]3(C)C=O |  |  |  | 50.1 | 126 |
| CC(C)CNC1CN(c2ccnc(N)n2)C1 | 39.8 | 5.01 | 1.1 |  |  |

Results, then the molecule that gave them:

| Ki (Histamine H3 receptor [1]) [nM] | EC50 (Histamine H3 receptor [2]) [nM] | Intrinsic activity (Histamine H3 receptor [3]) | Ki (Histamine H3 receptor [4]) [nM] | EC50 (Histamine H3 receptor [5]) [nM] | SMILES |
| --- | --- | --- | --- | --- | --- |
| 39.8 | 3.16 | 1.2 |  |  | CC(C)NC1CN(c2ccnc(N)n2)C1 |
| 200 | 79.4 | 0.7 |  |  | CC(C)c1cc(N2CC(N)C2)nc(N)n1 |
| 63.1 | 7.94 | 1.2 |  |  | CCN(CC)C1CN(c2ccnc(N)n2)C1 |
| 31.6 | 10 | 0.8 |  |  | CNC1CN(c2cc(C)nc(N)n2)C1 |

From ChEMBL document CHEMBL4354817, “4-(3-Aminoazetidin-1-yl)pyrimidin-2-amines as High-Affinity Non-imidazole Histamine H3 Receptor Agonists with in Vivo Central Nervous System Activity” (J Med Chem, 2019)
